PubChem BioAssay AID623967 (Broad Institute, 2012)
Values joined by “and” are separate entries in the source; they are usually repeats but may differ in a detail not shown here. Equal entries are not always repeated. Active and inactive are the calls of the source.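 The calls were made as follows: active = compounds whose fitted dose for half their peak growth loss is at most twice the top usable dose; inconclusive = flat curve with moderate growth loss, or a poor fit; inactive = the rest.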

test system: Candida glabrata growth in glucose medium, OD600, 48 h; assay: C. glabrata growth inhibition on glucose, dose response, glucose medium, OD600, powder samples, set 3 (AID 623967); settings: not given
Procedure, shortened: (§1)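 System: Candida glabrata yeast cells, whole-organism growth assay. Times: 48 h at 30 °C without shaking. Signal: optical density at 600 nm. Evaluation: growth inhibition from reduced OD600.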

SMILES | AC50 [µM]
CC1/C=C/C=C\C=C\C=C\C=C\C=C\C=C\C(O[C@H]2OC(C)C(O)C(N)C2O)CC2OC(O)(CC(O)CC(O)C(O)CCC(O)CC(O)CC(=O)OC(C)C(C)C1O)CC(O)C2C(=O)O (stereo partly drawn) | 1.22

test system: not listed separately; assay: as above; settings: Candida glabrata growth in glucose medium, OD600, 48 h; at 3 µM (top of the series)
Procedure, shortened: as §1

SMILES | activity change, negative = inhibition
CCOC(=O)N1C(=O)C2(CCCCC2)N(c2ccc(F)cc2)C1=S | -12.7% (inactive)
CCOC(=O)N1C(=O)C2(CCCCC2)N(c2ccccc2)C1=S | -11.4% (inactive)
CCOC(=O)N1C(=O)C2(CCCCC2)N(c2ccc(C#N)cc2)C1=S | -6.49% (inactive)
C/C=C/[C@@H]1[C@H]2C[C@@H](C)CC[C@@H]2C(C)=C[C@H]1C(=O)c1c(O)c(-c2ccc(O)cc2)c[nH]c1=O | -1.31% (inactive)
CCOC(=O)N1C(=O)C2(CCCCC2)N(c2ccc(C)cc2)C1=S | -11.3% (inactive) and -13.1% (inactive)
CCOC(=O)N1C(=O)C2(CCCCC2)N(c2cccc(C)c2)C1=S | -8.41% (inactive)
CCOC(=O)N1C(=O)C2(CCCCC2)N(c2ccc(Cl)cc2)C1=S | -9.79% (inactive)
